In ChEMBL document CHEMBL1134346, “Labeling and evaluation of N-[11C]methylated quinoline-2-carboxamides as potential radioligands for visualization of peripheral benzodiazepine receptors” (J Med Chem, 2001):

Key:
Rattus norvegicus [1] = species: Rattus norvegicus; experiment: Tissue (adrenal gland) distribution in Albino male CD rats after 60 minutes expressed as percent of injected dose per gram of organ.; assay type: ADME, organism-based; settings: in vivo, 1 h
How it was run: (§1)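 Radioligand given in saline into tail vein of male albino CD rats (225-250 g); 100-200 µCi per animal, 1-2 Ci/µmol at injection depending on radioligand. Three rats per time point were decapitated under light ether anaesthesia. Blood, plasma, brain regions and washed organs were weighed and gamma-counted. Uptake is %I.D./g tissue, mean ± SD.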

Rattus norvegicus [2] = species: Rattus norvegicus; experiment: Tissue (cortex) distribution in Albino male CD rats after 60 minutes expressed as percent of injected dose per gram of organ.; assay type: ADME, organism-based; settings: in vivo, 1 h; how it was run: as §1
[3] = target: Translocator protein (Rattus norvegicus) (UniProt P16257); experiment: Tissue (liver) concentration of radioactivity at 30 min post-injection into Albino male CD rats after pretreatment with cold PK 11195.; assay type: functional, tissue-based
How it was run: (§2)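 Separate groups of five rats received tail-vein PK 11195 (1.4-1.6 mg; 5 mg/kg) in 30 µL DMSO:EtOH 1:1, or vehicle alone, immediately before iv radioligand (90-170 µCi in saline, 0.9-1 Ci/µmol). Rats were decapitated at 30 min and tissues gamma-counted; values are %I.D./g.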

Rattus norvegicus [4] = species: Rattus norvegicus; experiment: Tissue (adrenal gland) distribution in Albino male CD rats after 5 minutes expressed as percent of injected dose per gram of organ.; assay type: ADME, organism-based; settings: in vivo; how it was run: as §1
Rattus norvegicus [5] = species: Rattus norvegicus; experiment: Tissue (plasma) distribution in Albino male CD rats after 90 minutes expressed as percent of injected dose per gram of organ.; assay type: ADME, organism-based; settings: in vivo, 1.5 h
How it was run: (§3)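 Male albino CD rats (225-250 g) received the 11C-labelled radioligand in saline by tail-vein injection. Three rats per time point were decapitated under light ether anaesthesia at 5, 15, 30, 60 or 90 min. Blood was collected heparinized and plasma separated by centrifugation. The pituitary was dissected from the brain. Lung, liver (three-lobe pieces) and right deltoid muscle were sampled, washed in cold saline, gamma-counted and weighed. Results are %I.D./g.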

Rattus norvegicus [6] = species: Rattus norvegicus; experiment: Tissue (liver) concentration of radioactivity at 30 min post-injection into Albino male CD rats with vehicle.; assay type: ADME, organism-based; settings: in vivo, 0.5 h; how it was run: as §2
Rattus norvegicus [7] = species: Rattus norvegicus; experiment: Tissue (cerebellum) distribution in Albino male CD rats after 30 minutes expressed as percent of injected dose per gram of organ.; assay type: ADME, organism-based; settings: in vivo, 0.5 h; how it was run: as §1
Rattus norvegicus [8] = species: Rattus norvegicus; experiment: Tissue (heart) distribution in Albino male CD rats after 30 minutes expressed as percent of injected dose per gram of organ.; assay type: ADME, organism-based; settings: in vivo, 0.5 h; how it was run: as §1
Rattus norvegicus [9] = species: Rattus norvegicus; experiment: Tissue (blood) distribution in Albino male CD rats after 15 minutes expressed as percent of injected dose per gram of organ.; assay type: ADME, organism-based; settings: in vivo, 0.25 h; how it was run: as §1
Rattus norvegicus [10] = species: Rattus norvegicus; experiment: Tissue (plasma) distribution in Albino male CD rats after 60 minutes expressed as percent of injected dose per gram of organ.; assay type: ADME, organism-based; settings: in vivo, 1 h; how it was run: as §3
Rattus norvegicus [11] = species: Rattus norvegicus; experiment: Tissue (blood) distribution in Albino male CD rats after 30 minutes expressed as percent of injected dose per gram of organ.; assay type: ADME, organism-based; settings: in vivo, 0.5 h; how it was run: as §1
Rattus norvegicus [12] = species: Rattus norvegicus; experiment: Tissue (testicle) distribution in Albino male CD rats after 5 minutes expressed as percent of injected dose per gram of organ.; assay type: ADME, organism-based; settings: in vivo; how it was run: as §3
[13] = target: Translocator protein (Rattus norvegicus) (UniProt P16257); experiment: Tissue (pituitary) concentration of radioactivity at 30 min post-injection into Albino male CD rats after pretreatment with cold PK 11195.; assay type: functional, tissue-based; settings: Pituitary gland
How it was run: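 Blocking study in male albino CD rats, five per group. Immediately before the 11C radioligand (in saline, i.v. tail vein), rats received 30 µL tail-vein PK 11195 (5 mg/kg; 1.4-1.6 mg) in DMSO:EtOH 1:1, or vehicle. Rats were decapitated at 30 min. Tissues were dissected, washed, gamma-counted and weighed as in the biodistribution study. Results are %I.D./g.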

Rattus norvegicus [14] = species: Rattus norvegicus; experiment: Tissue (intestine) distribution in Albino male CD rats after 15 minutes expressed as percent of injected dose per gram of organ.; assay type: ADME, organism-based; settings: in vivo, 0.25 h; how it was run: as §1
[15] = target: Translocator protein (Rattus norvegicus) (UniProt P16257); experiment: Tissue (cortex) concentration of radioactivity at 30 min post-injection into Albino male CD rats after pretreatment with cold PK 11195.; assay type: functional; how it was run: as §2
Rattus norvegicus [16] = species: Rattus norvegicus; experiment: Tissue (plasma) distribution in Albino male CD rats after 15 minutes expressed as percent of injected dose per gram of organ.; assay type: ADME, organism-based; settings: in vivo, 0.25 h; how it was run: as §3
Rattus norvegicus [17] = species: Rattus norvegicus; experiment: Tissue (blood) distribution in Albino male CD rats after 60 minutes expressed as percent of injected dose per gram of organ.; assay type: ADME, organism-based; settings: in vivo, 1 h; how it was run: as §1
Rattus norvegicus [18] = species: Rattus norvegicus; experiment: Tissue (lung) distribution in Albino male CD rats after 15 minutes expressed as percent of injected dose per gram of organ.; assay type: ADME, organism-based; settings: in vivo, 0.25 h; how it was run: as §3
Rattus norvegicus [19] = species: Rattus norvegicus; experiment: Tissue (liver) distribution in Albino male CD rats after 15 minutes expressed as percent of injected dose per gram of organ.; assay type: ADME, organism-based; settings: in vivo, 0.25 h; how it was run: as §1
Rattus norvegicus [20] = species: Rattus norvegicus; experiment: Tissue (cerebellum) distribution in Albino male CD rats after 90 minutes expressed as percent of injected dose per gram of organ.; assay type: ADME, organism-based; settings: in vivo, 1.5 h; how it was run: as §1
Rattus norvegicus [21] = species: Rattus norvegicus; experiment: Tissue (cortex) distribution in Albino male CD rats after 90 minutes expressed as percent of injected dose per gram of organ.; assay type: ADME, organism-based; settings: in vivo, 1.5 h; how it was run: as §1
Rattus norvegicus [22] = species: Rattus norvegicus; experiment: Tissue (pituitary) distribution in Albino male CD rats after 90 minutes expressed as percent of injected dose per gram of organ.; assay type: ADME, organism-based, Pituitary gland; settings: in vivo, 1.5 h; how it was run: as §3
Rattus norvegicus [23] = species: Rattus norvegicus; experiment: Tissue (cortex) distribution in Albino male CD rats after 15 minutes expressed as percent of injected dose per gram of organ.; assay type: ADME, organism-based; settings: in vivo, 0.25 h; how it was run: as §1
Rattus norvegicus [24] = species: Rattus norvegicus; experiment: Tissue (muscle) distribution in Albino male CD rats after 30 minutes expressed as percent of injected dose per gram of organ.; assay type: ADME, organism-based; settings: in vivo, 0.5 h; how it was run: as §3
Rattus norvegicus [25] = species: Rattus norvegicus; experiment: Tissue (kidney) distribution in Albino male CD rats after 15 minutes expressed as percent of injected dose per gram of organ.; assay type: ADME, organism-based; settings: in vivo, 0.25 h; how it was run: as §1
Rattus norvegicus [26] = species: Rattus norvegicus; experiment: Tissue (cerebellum) distribution in Albino male CD rats after 60 minutes expressed as percent of injected dose per gram of organ.; assay type: ADME, organism-based; settings: in vivo, 1 h; how it was run: as §1
Rattus norvegicus [27] = species: Rattus norvegicus; experiment: Tissue (pituitary) distribution in Albino male CD rats after 5 minutes expressed as percent of injected dose per gram of organ.; assay type: ADME, organism-based, Pituitary gland; settings: in vivo; how it was run: as §3
Rattus norvegicus [28] = species: Rattus norvegicus; experiment: Tissue (intestine) distribution in Albino male CD rats after 30 minutes expressed as percent of injected dose per gram of organ.; assay type: ADME, organism-based; settings: in vivo, 0.5 h; how it was run: as §1
Rattus norvegicus [29] = species: Rattus norvegicus; experiment: Tissue (heart) distribution in Albino male CD rats after 60 minutes expressed as percent of injected dose per gram of organ.; assay type: ADME, organism-based; settings: in vivo, 1 h; how it was run: as §1
Rattus norvegicus [30] = species: Rattus norvegicus; experiment: Tissue (kidney) distribution in Albino male CD rats after 5 minutes expressed as percent of injected dose per gram of organ.; assay type: ADME, organism-based; settings: in vivo; how it was run: as §1
Rattus norvegicus [31] = species: Rattus norvegicus; experiment: Tissue (cortex) concentration of radioactivity at 30 min post-injection into Albino male CD rats with vehicle.; assay type: ADME, organism-based; settings: in vivo, 0.5 h; how it was run: as §2
[32] = target: Translocator protein (Rattus norvegicus) (UniProt P16257); experiment: Tissue (adrenal gland) concentration of radioactivity at 30 min post-injection into Albino male CD rats after pretreatment with cold PK 11195.; assay type: functional, tissue-based; how it was run: as §2
Rattus norvegicus [33] = species: Rattus norvegicus; experiment: Tissue (spleen) distribution in Albino male CD rats after 60 minutes expressed as percent of injected dose per gram of organ.; assay type: ADME, organism-based; settings: in vivo, 1 h
Rattus norvegicus [34] = species: Rattus norvegicus; experiment: Tissue (liver) distribution in Albino male CD rats after 30 minutes expressed as percent of injected dose per gram of organ.; assay type: ADME, organism-based; settings: in vivo, 0.5 h; how it was run: as §3
Rattus norvegicus [35] = species: Rattus norvegicus; experiment: Tissue (pituitary) distribution in Albino male CD rats after 15 minutes expressed as percent of injected dose per gram of organ.; assay type: ADME, organism-based, Pituitary gland; settings: in vivo, 0.25 h; how it was run: as §3
Rattus norvegicus [36] = species: Rattus norvegicus; experiment: Tissue (heart) distribution in Albino male CD rats after 5 minutes expressed as percent of injected dose per gram of organ.; assay type: ADME, organism-based; settings: in vivo; how it was run: as §1
Rattus norvegicus [37] = species: Rattus norvegicus; experiment: Tissue (testicle) distribution in Albino male CD rats after 60 minutes expressed as percent of injected dose per gram of organ.; assay type: ADME, organism-based; settings: in vivo, 1 h; how it was run: as §3
Rattus norvegicus [38] = species: Rattus norvegicus; experiment: Tissue (blood) distribution in Albino male CD rats after 90 minutes expressed as percent of injected dose per gram of organ.; assay type: ADME, organism-based; settings: in vivo, 1.5 h; how it was run: as §1
Rattus norvegicus [39] = species: Rattus norvegicus; experiment: Tissue (liver) distribution in Albino male CD rats after 5 minutes expressed as percent of injected dose per gram of organ.; assay type: ADME, organism-based; settings: in vivo; how it was run: as §3
Rattus norvegicus [40] = species: Rattus norvegicus; experiment: Tissue (kidney) distribution in Albino male CD rats after 60 minutes expressed as percent of injected dose per gram of organ.; assay type: ADME, organism-based; settings: in vivo, 1 h; how it was run: as §1

Sequence of Translocator protein (Rattus norvegicus) (P16257 whole entry, looked up): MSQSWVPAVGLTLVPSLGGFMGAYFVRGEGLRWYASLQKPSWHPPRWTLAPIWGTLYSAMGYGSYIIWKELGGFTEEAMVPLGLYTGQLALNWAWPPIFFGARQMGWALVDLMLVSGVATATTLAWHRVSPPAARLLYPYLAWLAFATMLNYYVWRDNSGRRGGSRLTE

## CCC(C)N(C)C(=O)c1nc2ccccc2c(-c2ccccc2)c1C (stereo not given)
Rattus norvegicus [1]
  I.D./g: 2.27%
Rattus norvegicus [2]
  I.D./g: 0.04%
[3]
  I.D./g: < 0.56%
Rattus norvegicus [4]
  I.D./g: 1.32%
Rattus norvegicus [5]
  I.D./g: 0.02%
Rattus norvegicus [6]
  I.D./g: 0.3%
Rattus norvegicus [7]
  I.D./g: 0.09%
Rattus norvegicus [8]
  I.D./g: 1.21%
Rattus norvegicus [9]
  I.D./g: 0.08%
Rattus norvegicus [10]
  I.D./g: 0.03%
Rattus norvegicus [11]
  I.D./g: 0.06%
Rattus norvegicus [12]
  I.D./g: 0.06%
[13]
  I.D./g: < 0.07%
Rattus norvegicus [14]
  I.D./g: 0.32%
[15]
  I.D./g: > 0.04%
Rattus norvegicus [16]
  I.D./g: 0.05%
Rattus norvegicus [17]
  I.D./g: 0.03%
Rattus norvegicus [18]
  I.D./g: 2.01%
Rattus norvegicus [19]
  I.D./g: 0.5%
Rattus norvegicus [20]
  I.D./g: 0.04%
Rattus norvegicus [21]
  I.D./g: 0.03%
Rattus norvegicus [22]
  I.D./g: 0.2%
Rattus norvegicus [23]
  I.D./g: 0.07%
Rattus norvegicus [24]
  I.D./g: 0.16%
Rattus norvegicus [25]
  I.D./g: 0.6%
Rattus norvegicus [26]
  I.D./g: 0.05%
Rattus norvegicus [27]
  I.D./g: 0.22%
Rattus norvegicus [28]
  I.D./g: 0.4%
Rattus norvegicus [29]
  I.D./g: 1.26%
Rattus norvegicus [30]
  I.D./g: 0.59%
Rattus norvegicus [31]
  I.D./g: 0.05%
[32]
  I.D./g: > 0.94%
Rattus norvegicus [33]
  I.D./g: 1.25%
Rattus norvegicus [34]
  I.D./g: 0.55%
Rattus norvegicus [35]
  I.D./g: 0.2%
Rattus norvegicus [36]
  I.D./g: 0.86%
Rattus norvegicus [37]
  I.D./g: 0.09%
Rattus norvegicus [38]
  I.D./g: 0.03%
Rattus norvegicus [39]
  I.D./g: 0.64%
Rattus norvegicus [40]
  I.D./g: 0.78%
